Measured values reported in ChEMBL document CHEMBL1126969, “Antipsoriatic anthrones with modulated redox properties. 1. Novel 10-substituted 1,8-dihydroxy-9(10H)-anthracenones as inhibitors of 5-lipoxygenase” (J Med Chem, 1993).

Key:
[1] = Reducing activity against 2,2-diphenyl-1-picrylhydrazyl with an equimolar amount of the test compound; c = Not reactive; type: ADME
[2] = Deoxyribose-damaging property as a measure of hydroxyl-radical formation (uM of malondialdehyde/mmol of deoxyribose released by 75 uM test compound)
Outline: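 2-Deoxy-D-ribose (2 mM) with FeCl3 (0.1 mM) in 30 mM KH2PO4-KOH buffer pH 7.4, compound at 75 μM final (acetonitrile vehicle, fresh stocks), 2 h at 37 °C. TBA/trichloroacetic acid added, heated 100 °C 15 min, acidified, extracted into butanol, A532 read. Calibrated against malondialdehyde standard; expressed as μmol MDA/mmol deoxyribose.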

[3] = biological target: T1, Arachidonate 5-lipoxygenase (Bos taurus, UniProt Q9BEG3); test: Inhibitory activity against 5-lipoxygenase (inhibition of 5-HETE and LTB4 biosynthesis) in bovine polymorphonuclear leukocytes (PMNL).; type: cell-based
T1 sequence (Q9BEG3 whole entry): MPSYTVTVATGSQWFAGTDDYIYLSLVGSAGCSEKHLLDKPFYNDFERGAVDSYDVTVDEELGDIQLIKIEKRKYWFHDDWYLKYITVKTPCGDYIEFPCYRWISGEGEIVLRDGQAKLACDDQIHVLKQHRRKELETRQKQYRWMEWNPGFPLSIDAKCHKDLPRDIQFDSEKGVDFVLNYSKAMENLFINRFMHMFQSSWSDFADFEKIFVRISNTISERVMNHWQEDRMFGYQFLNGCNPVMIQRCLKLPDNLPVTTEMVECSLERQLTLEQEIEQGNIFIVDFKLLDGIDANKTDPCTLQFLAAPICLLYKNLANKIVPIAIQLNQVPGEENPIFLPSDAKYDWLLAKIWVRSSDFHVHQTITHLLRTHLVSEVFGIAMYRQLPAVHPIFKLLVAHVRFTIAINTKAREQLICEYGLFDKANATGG

[4] = Reducing activity against 2,2-diphenyl-1-picrylhydrazyl; type: ADME
[5] = Deoxyribose-damaging property as a measure of hydroxyl-radical formation (uM test compound)
[6] = biological target: T2, Arachidonate 5-lipoxygenase (Bos taurus) (UniProt Q9BEG3); test: Inhibitory activity against 5-lipoxygenase (inhibition of 5-HETE and LTB4 biosynthesis) in bovine polymorphonuclear leukocytes (PMNL) at 30 uM; type: cell-based
T2 sequence (whole entry): T1 sequence (Q9BEG3 whole entry)
Outline: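 Bovine PMNL from EDTA blood, platelets removed, 1×10^7 cells/mL in PBS pH 7.4. Compound (DMSO, 0.4% final) preincubated 15 min at 37 °C, then stimulated with CaCl2 2 mM and A23187 20 μM for 10 min. Stopped with methanol/acetonitrile containing NDGA and PGB2 marker. LTB4 (280 nm) and 5-HETE (232 nm) quantified by RP-HPLC against internal and external standards.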

| Structure (SMILES) | kDPPH [1] | Deoxyribose degradation (uM of MDA mM-1) [2] | IC50 [3] [nM] | kDPPH [4] [M⁻¹ s⁻¹] | Deoxyribose degradation (uM of MDA mM-1) [5] | inhibition [6] [%] |
| --- | --- | --- | --- | --- | --- | --- |
| COc1c(OC)c(OC(C)=O)c2cc(Cl)ccc2c1OC(C)=O [LONAPALENE] | Not Active | < 0.15 |  |  |  |  |
| O=C1c2c(O)cccc2C(C(=O)CCc2ccc(O)cc2)c2cccc(O)c21 |  |  | 1000 | 7.8 | 2.5 |  |
| O=C1c2c(O)cccc2C(C(=O)CCc2ccccc2)c2cccc(O)c21 |  |  |  | 10.3 | < 0.2 |  |
| O=C1c2c(O)cccc2C(=Cc2ccc(O)c(O)c2)c2cccc(O)c21 |  | 0.44 | 500 | > 100 |  |  |
| COc1ccc(C=C2c3cccc(O)c3C(=O)c3c(O)cccc32)cc1 |  |  |  | < 1 | < 0.15 | < 10 |
| O=C1c2c(O)cccc2Cc2cccc(O)c21 [ANTHRALIN] |  |  |  | 24.2 |  |  |
| COc1ccc(CC(=O)C2c3cccc(O)c3C(=O)c3c(O)cccc32)cc1 |  |  | 500 | 15.1 | < 0.2 |  |
| O=C1c2c(O)cccc2C(=Cc2ccc(C(F)(F)F)cc2)c2cccc(O)c21 |  |  |  | < 1 | < 0.15 | 33 |
| CC(C)(C)c1cc(CC(=O)C2c3cccc(O)c3C(=O)c3c(O)cccc32)cc(C(C)(C)C)c1O |  |  |  | > 100 | < 0.2 |  |
| O=C1c2c(O)cccc2C(=Cc2ccc(O)cc2)c2cccc(O)c21 |  |  | 4000 | > 100 | < 0.15 |  |
| O=C(O)c1ccc(C=C2c3cccc(O)c3C(=O)c3c(O)cccc32)cc1 |  |  |  | < 1 | < 0.15 | < 10 |
| O=C1c2c(O)cccc2C(=CCCCCc2ccccc2)c2cccc(O)c21 |  |  |  | < 1 | < 0.15 | 0 |
| CC(=O)Oc1cccc2cc3cccc(OC(C)=O)c3c(OC(C)=O)c12 [TRIACETOXYANTHRENE] | Not Active | < 0.15 |  |  |  | 15 |
| COc1ccc(CCC(=O)C2c3cccc(O)c3C(=O)c3c(O)cccc32)cc1 |  |  | 1000 | 7.4 | 1.4 |  |
| O=C1c2c(O)cccc2C(C(=O)Cc2ccc(O)c(O)c2)c2cccc(O)c21 |  | 6.26 | 11000 | > 100 |  |  |
| COc1cccc(/C=C/C(=O)C2c3cccc(O)c3C(=O)c3c(O)cccc32)c1 |  |  | 3000 | > 100 |  |  |
| COC(=O)c1ccc(C=C2c3cccc(O)c3C(=O)c3c(O)cccc32)cc1 |  |  |  | < 1 | < 0.15 | < 10 |
| COc1ccc(C=C2c3cccc(O)c3C(=O)c3c(O)cccc32)cc1OC |  |  |  | < 1 | < 0.15 | < 10 |
| O=C1c2c(O)cccc2C(C(=O)Cc2ccc(OCc3ccccc3)c(OCc3ccccc3)c2)c2cccc(O)c21 |  |  |  | 15 | < 0.2 | 34 |
| O=C1c2c(O)cccc2C(=CCCc2ccccc2)c2cccc(O)c21 |  |  |  | < 1 | < 0.15 |  |
| O=C1c2c(O)cccc2C(C(=O)Cc2ccc(O)cc2)c2cccc(O)c21 |  |  |  | 14.7 | 0.36 |  |

| Structure (SMILES) | kDPPH [1] | Deoxyribose degradation (uM of MDA mM-1) [2] | IC50 [3] [nM] | kDPPH [4] [M⁻¹ s⁻¹] | Deoxyribose degradation (uM of MDA mM-1) [5] | inhibition [6] [%] |
| --- | --- | --- | --- | --- | --- | --- |
| COc1cc(CCC(=O)C2c3cccc(O)c3C(=O)c3c(O)cccc32)cc(OC)c1OC |  |  |  | 10.3 | < 0.2 |  |
| O=C1c2c(O)cccc2C(=CCCCc2ccccc2)c2cccc(O)c21 |  |  |  | < 1 | < 0.15 | 21 |
| O=C1c2c(O)cccc2C(=Cc2ccc([N+](=O)[O-])cc2)c2cccc(O)c21 |  |  | 2000 | < 1 | < 0.15 |  |
| O=C1c2c(O)cccc2C(C(=O)Cc2ccccc2)c2cccc(O)c21 |  |  |  | 16.4 | < 0.2 |  |
| O=C1c2c(O)cccc2C(C(=O)Cc2cc(O)c(O)c(O)c2)c2cccc(O)c21 |  | 2.99 |  | > 100 |  |  |
| O=C1c2c(O)cccc2C(C(=O)Cc2ccc(OCc3ccccc3)cc2)c2cccc(O)c21 |  |  | 600 | 13.3 | < 0.2 |  |
| O=C1c2c(O)cccc2C(C(=O)CCc2ccc(OCc3ccccc3)cc2)c2cccc(O)c21 |  |  | 2000 | 8.8 | < 0.2 |  |
| Cc1ccc(C=C2c3cccc(O)c3C(=O)c3c(O)cccc32)cc1 |  |  |  | < 1 | < 0.15 | 23 |
| O=C1c2c(O)cccc2C(C(=O)/C=C/c2ccc([N+](=O)[O-])cc2)c2cccc(O)c21 |  | 0.88 | 6000 | > 100 |  |  |
| O=C1c2c(O)cccc2C(C(=O)CCCc2ccccc2)c2cccc(O)c21 |  |  | 300 | 10.1 | < 0.2 |  |
| O=C1c2c(O)cccc2C(=Cc2ccccc2)c2cccc(O)c21 |  |  |  | < 1 | < 0.15 | 34 |
| O=C1c2c(O)cccc2C(C(=O)Cc2ccc([N+](=O)[O-])cc2)c2cccc(O)c21 |  |  |  | 63.7 | < 0.2 |  |
| CCCC(=O)C1c2cccc(O)c2C(=O)c2c(O)cccc21 [BUTANTRONE] |  |  | 33000 | 7 | 0.24 |  |
| O=C1c2c(O)cccc2C(C(=O)Cc2cc(OCc3ccccc3)c(OCc3ccccc3)c(OCc3ccccc3)c2)c2cccc(O)c21 |  | < 0.2 |  | 15.3 |  |  |
| COc1ccc(CCC(=O)C2c3cccc(O)c3C(=O)c3c(O)cccc32)cc1OC |  |  | 17000 | 8.7 | < 0.2 |  |
| O=C1c2c(O)cccc2C(C(=O)CCCCc2ccccc2)c2cccc(O)c21 |  |  | 2000 | 10.1 | < 0.2 |  |
| O=C1c2c(O)cccc2C(=CCc2ccccc2)c2cccc(O)c21 |  |  |  | < 1 | < 0.15 | 30 |
| COc1cc(C=C2c3cccc(O)c3C(=O)c3c(O)cccc32)cc(OC)c1OC |  |  |  | < 1 | < 0.15 | 10 |
| O=C1c2c(O)cccc2C(C(=O)/C=C/c2ccccc2)c2cccc(O)c21 |  | 1.66 |  | > 100 |  |  |
| N#Cc1ccc(C=C2c3cccc(O)c3C(=O)c3c(O)cccc32)cc1 |  |  |  | < 1 | < 0.15 | 34 |
| CC(Cc1ccc(O)c(O)c1)C(C)Cc1ccc(O)c(O)c1 (stereo unspecified) [NORDIHYDROGUAIARETIC ACID] |  | 0.23 |  | > 100 |  |  |
